Among the data in ChEMBL document CHEMBL1124831, “Conjugate addition ligands of opioid antagonists. Methacrylate esters and ethers of 6 alpha- and 6 beta-naltrexol” (J Med Chem, 1990) are IC50, AD50 and Control values, retold here.

Each structure is given as a SMILES string. pIC50: −log10 of the molar value.

One assay has as its target Mu-type opioid receptor (Bos taurus, UniProt P79350). In words: In vitro binding affinity against Opioid receptor mu 1 from bovine caudate nucleus determined in presence of [3H]DAGO (1 nM). In outline: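 Crude bovine striatal membranes were stored at -70 °C. […] Competitor was tested at five concentrations, with nonspecific binding defined by 10 μM naloxone. Incubation was 45 min at 25 °C in 50 mM Tris-HCl or potassium phosphate, pH 7.4, with 1 mM EDTA. Read-out was GF/B filtration and scintillation counting. IC50 is from duplicates or triplicates.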

For another assay, the species on record is Mus musculus. Kind of assay: Antagonist activity against morphine was determined […] in mice using tail flick assay. The assay is classed as functional. In outline: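 Mouse tail-flick test against morphine given sc, run by the Committee on Problems of Drug Dependence. The antagonist dose giving 50% blockade (AD50, mg/kg) is reported with 95% confidence limits.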

For assay [1], the target named is T1, Opioid receptors; mu/kappa/delta (Homo sapiens, UniProt P41145+P41143+P35372). In words: In vitro binding affinity against Opioid receptors from bovine caudate nucleus determined in presence of [3H]- bremazocine (0.5 nM). The assay is classed as protein assay, Bos taurus. Conditions: target entry is the homologue from another species. In a few lines:
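Crude bovine striatal membranes were stored at -70 °C. Competitor was tested at five concentrations, with nonspecific binding defined by 10 μM naloxone. Incubation was 45 min at 25 °C in 50 mM Tris-HCl or potassium phosphate, pH 7.4, with 1 mM EDTA. Read-out was GF/B filtration and scintillation counting. IC50 is from duplicates or triplicates.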

Assay [2] has as its target T1, Opioid receptors; mu/kappa/delta. The following applies: Bos taurus; at 100 nM.
For assay [3] the target is unchanged. The following applies: Bos taurus; at 100 nM. This is another data set of the same source.
The target is the same in assay [4]. The following applies: Bos taurus; at 100 nM. This is another data set of the same source.
Assay [5] has the same target. Conditions: Bos taurus; at 100 nM. The source holds these as a separate data set.
For assay [6] the target is unchanged. Conditions: Bos taurus; at 100 nM. The source holds these as a separate data set.
The target is the same in assay [7]. Conditions: Bos taurus; at 20 nM.
The target is the same in assay [8]. Conditions: Bos taurus; at 20 nM. This is another data set of the same source.
Assay [9] has the same target. Conditions: Bos taurus; at 20 nM. The source holds these as a separate data set.
Assay [10] has the same target. Kind of assay: Irreversible inhibition of 1 nM DAGO binding against Opioid receptors from unwashed bovine caudate membrane at 10 nM in presence of NaCl. More on the design: scale not given: the % may be the effect or the level left. The following applies: Bos taurus, target entry is the homologue from another species.
Assay [11] shares this target. Kind of assay: Irreversible inhibition of 1 nM DAGO binding against Opioid receptors from protected bovine caudate membrane at 10 nM in presence of NaCl. Also noted: scale not given: the % may be the effect or the level left. The following applies: Bos taurus, target entry is the homologue from another species.

Chain of Mu-type opioid receptor (P79350 whole entry): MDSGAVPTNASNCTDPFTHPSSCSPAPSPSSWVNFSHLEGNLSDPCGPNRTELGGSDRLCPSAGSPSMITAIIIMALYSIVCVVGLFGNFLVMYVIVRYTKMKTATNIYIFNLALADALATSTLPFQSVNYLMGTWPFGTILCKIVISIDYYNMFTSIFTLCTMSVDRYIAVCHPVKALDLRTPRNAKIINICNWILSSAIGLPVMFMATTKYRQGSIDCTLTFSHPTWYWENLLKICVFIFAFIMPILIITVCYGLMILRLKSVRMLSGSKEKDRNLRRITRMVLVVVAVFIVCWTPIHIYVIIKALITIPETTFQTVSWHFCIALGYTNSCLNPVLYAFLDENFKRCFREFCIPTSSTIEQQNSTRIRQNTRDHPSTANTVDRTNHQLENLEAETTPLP
T1 sequence (P35372 whole entry, looked up): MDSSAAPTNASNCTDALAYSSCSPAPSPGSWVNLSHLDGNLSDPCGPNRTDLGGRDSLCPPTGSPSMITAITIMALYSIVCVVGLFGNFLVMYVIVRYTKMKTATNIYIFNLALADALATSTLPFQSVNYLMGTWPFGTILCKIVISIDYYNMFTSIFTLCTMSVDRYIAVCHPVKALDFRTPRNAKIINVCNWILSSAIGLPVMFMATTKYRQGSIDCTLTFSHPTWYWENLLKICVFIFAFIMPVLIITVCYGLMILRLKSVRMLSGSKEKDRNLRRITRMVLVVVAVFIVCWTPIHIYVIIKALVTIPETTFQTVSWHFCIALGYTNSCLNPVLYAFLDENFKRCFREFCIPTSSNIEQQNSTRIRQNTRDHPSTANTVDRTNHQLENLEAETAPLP
T1 sequence (P41143 whole entry, looked up): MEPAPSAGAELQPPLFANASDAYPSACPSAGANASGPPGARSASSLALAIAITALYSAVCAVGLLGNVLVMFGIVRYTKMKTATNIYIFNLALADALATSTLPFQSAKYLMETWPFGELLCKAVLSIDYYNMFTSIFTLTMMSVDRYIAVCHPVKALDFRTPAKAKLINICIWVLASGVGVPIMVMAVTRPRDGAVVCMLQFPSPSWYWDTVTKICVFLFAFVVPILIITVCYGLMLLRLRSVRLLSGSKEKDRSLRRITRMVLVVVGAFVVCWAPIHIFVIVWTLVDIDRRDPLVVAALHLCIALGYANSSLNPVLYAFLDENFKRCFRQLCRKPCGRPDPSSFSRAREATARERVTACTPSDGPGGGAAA
T1 sequence (P41145 whole entry, looked up): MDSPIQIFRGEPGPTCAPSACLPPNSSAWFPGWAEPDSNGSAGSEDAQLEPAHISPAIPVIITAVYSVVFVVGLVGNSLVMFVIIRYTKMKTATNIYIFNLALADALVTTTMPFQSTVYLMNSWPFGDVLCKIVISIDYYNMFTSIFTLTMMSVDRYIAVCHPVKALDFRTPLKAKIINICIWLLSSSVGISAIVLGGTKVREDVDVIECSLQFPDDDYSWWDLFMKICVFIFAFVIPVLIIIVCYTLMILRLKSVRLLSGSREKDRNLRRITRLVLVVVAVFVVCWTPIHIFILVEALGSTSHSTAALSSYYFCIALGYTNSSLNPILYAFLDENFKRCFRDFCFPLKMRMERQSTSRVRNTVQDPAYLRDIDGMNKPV

As to `C=C(C)C(=O)OC1CCC2(O)C3Cc4ccc(O)c5c4[C@@]2(CCN3CC2CC2)C1O5` (some centres undefined), the negative-log IC50 (pIC50) (in general, the negative decadic logarithm of the IC50, by convention in mol/L) at Mu-type opioid receptor is 9.00. In the assay listed under Mus musculus, this molecule returned an AD50 of 0.02 mg/kg. The IC50 (as a rule, the concentration that gives 50% inhibition) in assay [1] is 5 nM. Moreover, the Control in [2] was 100%; in assay [3] it was 39%.

For `C=C(C)C(=O)O[C@H]1CC[C@@]2(O)[C@H]3Cc4ccc(O)c5c4[C@@]2(CCN3CC2CC2)[C@H]1O5`, at Mu-type opioid receptor, the pIC50 was 8.17. The same molecule gave an AD50 in the assay filed under Mus musculus of 0.02 mg/kg. In addition, the IC50 in assay [1] was determined as 20 nM. In addition, the Control in assay [2] amounted to 100%; in assay [3], 22%.

Take `C=C1CC2(CCC3(O)[C@H]4Cc5ccc(O)c6c5[C@@]3(CCN4CC3CC3)C2O6)OC1=O` (some centres undefined): the values for the Control in [4], in assay [5] and in assay [6] were 16%, 50% and 85%, respectively. The pIC50 at Mu-type opioid receptor was 8.74. Further, in assay [1], the IC50 is given as 6 nM.

Take `C=C(COC1CCC2(O)C3Cc4ccc(O)c5c4[C@@]2(CCN3CC2CC2)C1O5)C(=O)OC` (some centres undefined): the negative logarithm of the IC50 (pIC50) on Mu-type opioid receptor is 9.74. In the assay filed under Mus musculus, this molecule gave an AD50 of 0.07 mg/kg. Further, the Control in assay [7] stood at 96%; in [8], 17%; in [9], 79%. Moreover, the IC50 in assay [1] amounted to 2.4 nM.

On to `O=C1CC[C@@]2(O)[C@H]3Cc4ccc(O)c5c4[C@@]2(CCN3CC2CC2)[C@H]1O5` [NALTREXONE], for which, in the assay filed under Mus musculus, the AD50 came to 0.007 mg/kg.

For the molecule `C=C(CO[C@@H]1CC[C@@]2(O)[C@H]3Cc4ccc(O)c5c4[C@@]2(CCN3CC2CC2)[C@H]1O5)C(=O)OC`, the pIC50 on Mu-type opioid receptor was 8.82. In the assay listed under Mus musculus, the AD50 is 0.02 mg/kg. For the same molecule, the Control in [10] turned out to be 20%; in [8], 35%; in assay [11], 95%; in assay [9] it was 59%. Besides, the IC50 in [1] is recorded as 12 nM.
